Test results from ChEMBL document CHEMBL1933013, “Synthesis, SAR, and preliminary mechanistic evaluation of novel antiproliferative N⁶,5'-bis-ureido- and 5'-carbamoyl-N⁶-ureidoadenosine derivatives” (Bioorg Med Chem, 2012).
In brackets after ≈: the same amount, converted by molar mass.

Tests used:
[1] = target: Bone morphogenetic protein receptor type-1B (Homo sapiens, UniProt O00238); assay: Inhibition of BMPR1B at 10 uM after 1 hr by competitive binding assay
Outline: (§1)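 Single-dose competitive binding at 10 μM against immobilized ATP-site ligands (DiscoveRx): phage-tagged or HEK-293-expressed DNA-tagged kinase with ligand-loaded streptavidin magnetic beads in 20% SeaBlock, 0.17× PBS, 0.05% Tween 20, 6 mM DTT, 1 h room temperature with shaking. Beads washed, eluted with 0.5 μM free ligand for 30 min; bound kinase quantified by qPCR as % binding inhibition.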

[2] = target: Receptor-type tyrosine-protein kinase FLT3 (Homo sapiens) (UniProt P36888); assay: Inhibition of FLT-3 kinase at 10 uM after 1 hr by competitive binding assay; outline: as §1
[3] = target: Ribosomal protein S6 kinase alpha-1 (Homo sapiens) (UniProt Q15418); assay: Inhibition of RPS6KA1 kinase at 10 uM after 1 hr by competitive binding assay; outline: as §1
[4] = target: Casein kinase I isoform gamma-2 (Homo sapiens) (UniProt P78368); assay: Inhibition of CSNK1G2 at 10 uM after 1 hr by competitive binding assay; outline: as §1
[5] = target: Inhibitor of nuclear factor kappa-B kinase subunit alpha (Homo sapiens) (UniProt O15111); assay: Inhibition of IKKalpha at 10 uM after 1 hr by competitive binding assay; outline: as §1
[6] = target: Tyrosine-protein kinase BTK (Homo sapiens) (UniProt Q06187); assay: Inhibition of BTK at 10 uM after 1 hr by competitive binding assay; outline: as §1
[7] = target: Serine/threonine-protein kinase PAK 3 (Homo sapiens) (UniProt O75914); assay: Inhibition of PAK3 at 10 uM after 1 hr by competitive binding assay; outline: as §1
[8] = target: Casein kinase II subunit alpha' (Homo sapiens) (UniProt P19784); assay: Inhibition of CSNK2A2 at 10 uM after 1 hr by competitive binding assay; outline: as §1
[9] = target: Non-receptor tyrosine-protein kinase TYK2 (Homo sapiens) (UniProt P29597); assay: Inhibition of TYK2 at 10 uM after 1 hr by competitive binding assay; outline: as §1
[10] = target: MAP/microtubule affinity-regulating kinase 3 (Homo sapiens) (UniProt P27448); assay: Inhibition of MARK3 at 10 uM after 1 hr by competitive binding assay
L1210 = assay: Antiproliferative activity against mouse L1210 cells after 48 hrs; format: functional, cell-based; conditions: L1210, 48 h
Outline: (§2)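 Cells in growth medium grown with variable compound concentrations at 37 °C in humidified CO2-controlled atmosphere; incubation 48 h for L1210 and FM3A, 72 h for CEM, 96 h for HeLa. Cell number counted by Coulter counter; IC50 = concentration inhibiting proliferation by 50%.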

FM3A = assay: Antiproliferative activity against mouse FM3A cells after 48 hrs; format: functional, cell-based; outline: as §2
CCRF-CEM = assay: Antiproliferative activity against human CEM cells after 72 hrs; format: cell-based; outline: as §2
HeLa = assay: Antiproliferative activity against human HeLa cells after 96 hrs; format: functional, cell-based; outline: as §2

| SMILES | IC50 (L1210) [µg/mL] | IC50 (FM3A) [µg/mL] | IC50 (CCRF-CEM) [µg/mL] | IC50 (HeLa) [µg/mL] | other results |
| --- | --- | --- | --- | --- | --- |
| CCOC(=O)C[C@H]1[C@@H](O[Si](C)(C)C(C)(C)C)[C@H](n2cnc3c(NC(=O)Nc4ccccc4)ncnc32)O[C@@H]1CNC(=O)NC |  |  |  |  | inhibition [1]: 47%; inhibition [2]: 31%; inhibition [3]: 40%; inhibition [4]: 38%; inhibition [5]: 37%; inhibition [6]: 35%; inhibition [7]: 33%; inhibition [8]: 31%; inhibition [9]: 31%; inhibition [10]: 34% |
| CCCNC(=O)Nc1ncnc2c1ncn2[C@@H]1O[C@H](CNC(=O)NC)[C@@H](O[Si](C)(C)C(C)(C)C)[C@H]1O[Si](C)(C)C(C)(C)C | 3.9 (≈ 6.12 µM) | 4.7 (≈ 7.38 µM) | 4.4 (≈ 6.91 µM) | 3.3 (≈ 5.18 µM) |  |
| CNC(=O)OC[C@H]1O[C@@H](n2cnc3c(NC(=O)NCc4ccccc4)ncnc32)[C@H](O[Si](C)(C)C(C)(C)C)[C@@H]1O[Si](C)(C)C(C)(C)C | 101 (≈ 147 µM) | > 200 | > 200 | 23 (≈ 33.5 µM) |  |
| CCCCCCNC(=O)Nc1ncnc2c1ncn2[C@@H]1O[C@H](CNC(=O)NC)[C@@H](O[Si](C)(C)C(C)(C)C)[C@H]1O[Si](C)(C)C(C)(C)C | 74 (≈ 109 µM) |  | 68 (≈ 100 µM) | 74 (≈ 109 µM) |  |
| CNC(=O)NC[C@H]1O[C@@H](n2cnc3c(NC(=O)Nc4ccc(OC)cc4)ncnc32)[C@H](O[Si](C)(C)C(C)(C)C)[C@@H]1O[Si](C)(C)C(C)(C)C | 3.8 (≈ 5.42 µM) | 5.8 (≈ 8.27 µM) | 5.2 (≈ 7.42 µM) | 2.6 (≈ 3.71 µM) |  |
| CNC(=O)NC[C@H]1O[C@@H](n2cnc3c(NC(=O)Nc4ccc([N+](=O)[O-])cc4)ncnc32)[C@H](O[Si](C)(C)C(C)(C)C)[C@@H]1O[Si](C)(C)C(C)(C)C | ≥ 200 | > 200 | > 200 | > 200 |  |
| CNC(=O)OC[C@H]1O[C@@H](n2cnc3c(NC(=O)NC4CCCCC4)ncnc32)[C@H](O[Si](C)(C)C(C)(C)C)[C@@H]1O[Si](C)(C)C(C)(C)C | 74 (≈ 109 µM) | > 200 | 175 (≈ 258 µM) | 69 (≈ 102 µM) |  |
| CCCCCCNC(=O)Nc1ncnc2c1ncn2[C@@H]1O[C@H](COC(=O)NC)[C@@H](O[Si](C)(C)C(C)(C)C)[C@H]1O[Si](C)(C)C(C)(C)C | > 200 | > 200 | 175 (≈ 257 µM) | 88 (≈ 129 µM) |  |
| CCCNC(=O)Nc1ncnc2c1ncn2[C@@H]1O[C@H](COC(=O)NC)[C@@H](O[Si](C)(C)C(C)(C)C)[C@H]1O[Si](C)(C)C(C)(C)C | 18 (≈ 28.2 µM) | 23 (≈ 36.1 µM) | 59 (≈ 92.5 µM) | 55 (≈ 86.2 µM) |  |
| CNC(=O)NC[C@H]1O[C@@H](n2cnc3c(NC(=O)NCc4ccccc4)ncnc32)[C@H](O[Si](C)(C)C(C)(C)C)[C@@H]1O[Si](C)(C)C(C)(C)C | 4.6 (≈ 6.72 µM) | 9.2 (≈ 13.4 µM) | 8.3 (≈ 12.1 µM) | 3.8 (≈ 5.55 µM) |  |
| CNC(=O)NC[C@H]1O[C@@H](n2cnc3c(NC(=O)Nc4ccc(I)cc4)ncnc32)[C@H](O[Si](C)(C)C(C)(C)C)[C@@H]1O[Si](C)(C)C(C)(C)C | 43 (≈ 54 µM) |  | 68 (≈ 85.3 µM) | 18 (≈ 22.6 µM) |  |
